GALR2 ag = agonists of human galanin receptor 2 (GALR2) | GALR2-expressing cells, agonist activation read-out | activation, % (no concentration beside the values) | actives 0.48% (n = 140,000) | AID 803; in the data active = activation above about 5%, passing the limit was not always enough;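 also: 0% = vehicle buffer wells and 100% = reference agonist at full effect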
GALR2 blocker = GALR2 (human) receptor antagonism; inhibition, % at 4 µM; AID 828; actives 0.39% (n = 140,000); O43603; GALR2-expressing cells, antagonist mode; in the data active = inhibition above about 27%;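 also: cells stimulated with galanin 1-16 at roughly its EC80; 0% = agonist challenge control and 100% = basal control without agonist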
HIV Rev-RRE inh = disrupts HIV-1 Rev binding to RRE RNA | Rev peptide-RRE RNA binding, FRET | actives 0.79% (n = 97,000) | P05866 | inhibition, % at 8 µM;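 active = inhibition above the screen-wide mean plus 3 SD, cut at about 35% in these data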;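 also: 0% = median DMSO wells and 100% = median Neomycin B control wells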
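Material: labelled RRE RNA duplex and labelled Rev peptide / Buffer or medium: HEPES pH 7.5 salt buffer with EDTA / Compound dosing: single point, 8 µM final nominal compound concentration / Benchmarks: DMSO low control, neomycin B high control / Timing: 5 min preincubation and 15 min binding, 25 °C / Technique: FRET fluorescence readout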
S1P2 antag = antagonists of human S1P2 receptor; O95136; cell-based S1P2 antagonist assay, inhibition at 5 uM; inhibition, % at 5 µM; actives 0.21% (n = 97,000); in the data active = inhibition above about 45%;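 also: CRE beta-lactamase reporter cells expressing human S1P2 stimulated with S1P; 0% = agonist at EC80 alone and 100% = agonist plus reference antagonist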
S1P2 ag = agonists of human S1P2 receptor; AID 729; S1P2-expressing cell line, agonist reporter read-out; activation, % at 4.5 µM; actives 0.46% (n = 97,000); in the data active = activation above about 16%;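 also: 0% = vehicle low control and 100% = maximal reference agonist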
EphB4 ephrin blk = EphB4-ephrin-B2 interaction antagonism. EphB4 LBD / TNYL-RAW-Alexa532 peptide, fluorescence polarization. inhibition, % at 7 µM. actives 0.15% (n = 97,000). AID 720;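 active = inhibition above the screen-wide mean inhibition plus 3 SD, cut at about 15% in these data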;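 also: 0% = DMSO wells and 100% = excess unlabeled TNYL-RAW peptide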
Numbers without * were called inactive; . = no result shown; [ ] = dose if it differs, or a comment. An excerpt weighted towards active compounds, which were near 1.8% of everything screened.

SMILES	GALR2 ag	GALR2 blocker	HIV Rev-RRE inh	S1P2 antag	S1P2 ag	EphB4 ephrin blk
CCCCNC(=S)NNC(=O)C12CC3CC(CC(C3)C1)C2	-1	-3	-3	-4	-1	-6
O=C(N/N=C/C1C(c2ccccc2)C1(Cl)Cl)c1cccc(Cl)c1 (centres undefined)	-2	9	.	.	.	.
CCc1ccc(C2C(C#N)=C(N)SC(N)=C2C#N)s1	-1	18	.	.	.	.
c1ccc(C2CCC(N3CCNCC3)CC2)cc1 (centres undefined)	1	-16	.	.	.	.
Cc1ccc(N2C(=O)C3C(C2=O)C(C(=O)c2ccc(Cl)cc2)N2CCCC32)cc1 (centres undefined)	-1	-2	62*	1	-2	-7
N#C/C(C(=O)c1ccccc1)=C1/SC=C(N)N1c1ccccc1	-1	1	118*[fluorescence artefact?]	2	-2	5
CCOC(=O)Nc1ccc2c(c1)N(C(=O)CCN1CCOCC1)c1ccccc1S2	3	-4	-1	-36	-4	0
Cc1cc(C)c2c(N)c3cccc(C)c3nc2n1	2	-11	.	.	.	.
N#C/C(=C/c1ccc(N2CCCC2)c([N+](=O)[O-])c1)c1nc2ccccc2[nH]1	-2	12	45*	15	-1	-1
Cc1ccc(NC(=O)CSc2nnc(-c3ccc(S(=O)(=O)N4CCCC4)cc3)o2)cc1C	-1	-2	10	0	-4	1
Cc1ccc(-c2noc(CCC(=O)N3CCCc4ccccc43)n2)cc1	-2	-8	10	-6	43*	8
c1ccc2c(c1)[nH]c1nc(SCCN3CCOCC3)nnc12	-2	8	3	2	-1	4
COC(=O)C1=CN(C(C)C)C=C(C(=O)OC)C1c1cccc(OC)c1	21*	3	-1	-17	12	0
CN1CCc2nc(SCc3ccc(Cl)cc3)c(C#N)c(-c3cccs3)c2C1	-1	-3	40*	10	-3	-3
OCCN1CCN(c2ncnc3c2sc2nc(N4CCOCC4)c4c(c23)CCC4)CC1	2	-6	.	.	.	.
CSc1ncccc1C(=O)Nc1nc2ccc(Oc3ccccc3)cc2s1	0	-8	.	.	.	.
CCc1nnc(NC(=O)C(C)C)s1	0	-12	7	-33	-3	-6
CC(=O)Nc1ccc(NC(=O)C(Cc2ccccc2)NC(=O)C2CCCCC2)cc1 (centres undefined)	0	-7	.	.	.	.
O=C1c2ccccc2-c2c1cccc2C(=O)N1CCOCC1	-2	-9	5	-19	1	-6
Cc1nnc(N2C(=O)C(O)=C(C(=O)c3ccco3)C2c2ccc(F)cc2)s1 (centres undefined)	0	-7	52*	3	-3	-1
COc1ccccc1NS(=O)(=O)c1cc(NC(=O)CNC(=O)c2ccc(C)s2)ccc1Cl	-1	19	.	.	.	.
CC(C)(CO)NCC(=O)Nc1cc(C(F)(F)F)cc(NC(=O)CNC(C)(C)CO)c1Cl	0	-7	.	.	.	.
CC(=O)Nc1cccc(NC(=O)CSc2nnc(Cc3cccn3C)n2-c2ccc(C)cc2)c1	-1	-20	6	13	-3	16*
CCOC(=O)c1sc2cc([N+](=O)[O-])cc(SCC(C)C)c2c1N	-1	4	62*	-5	-4	6
CCCn1nc(-c2ccccc2)c2nc3ccccc3nc21	-1	12	94*[fluorescence artefact?]	9	-1	6
SMILES	GALR2 ag	GALR2 blocker	HIV Rev-RRE inh	S1P2 antag	S1P2 ag	EphB4 ephrin blk
COc1cc(-c2cc(-c3ccccc3)nc(SCC(=O)Nc3nccs3)c2C#N)cc(OC)c1OC	-1	-3	8	-23	31*	-7
CCOC(=O)Cc1csc(NC(=O)c2sc3nc4c(C)cc(C)cc4cc3c2N)n1	-2	19	107*[fluorescence artefact?]	-26	-6	-2
NS(=O)(=O)c1ccc(N2N=C(c3ccccc3)CC2c2ccccc2)cc1 (centres undefined)	5.4*	-12	.	.	.	.
CCCCC(=O)NC(=S)Nc1ccc(S(=O)(=O)N2CCCC2)cc1	-1	7	.	.	.	.
COc1ccc(/C=C/C(=O)NCCCc2ccccc2)cc1OC	1	10	.	.	.	.
Cc1ccccc1C1C(C#N)=C2NC(=O)c3c(sc4c3CCCCC4)N2C2=C1C(=O)CC(C)(C)C2 (centres undefined)	-1	1	40*	9	-4	0
COc1cc(-c2nc(S(=O)(=O)c3ccc(C)cc3)c(N3CCOCC3)o2)cc(OC)c1OC	-1	-4	3	-55	18*	-5
N#CC1=C(N)C(C#N)(C#N)C(c2ccc[nH]2)C2CCCC=C12 (centres undefined)	0	-3	63*	13	-5	7
CC(Oc1cc(Cl)ccc1Cl)C(=O)N/N=C\c1ccnn1C (centres undefined)	-1	-1	.	.	.	.
COc1ccccc1NC(=O)CN1CCC(n2c(C)nc3cc(F)ccc32)CC1	4	-16	1	-30	19*	5
COc1ccc(/C=C/C(=O)c2c(O)cc(C)oc2=O)c(OC)c1	1	9	89*[fluorescence artefact?]	26	-1	5
COc1cccc(-n2c(SCC(=O)Nc3sc4c(c3C(N)=O)CCC4)nc3ccccc3c2=O)c1	-2	3	-1	-32	19*	-1
CCOC(=O)n1c(=O)oc2cc(S(=O)(=O)N3CCCCC3)ccc21	-1	6	1	17	-3	7
Cn1cccc1Cc1nnc(SCC(=O)NC2CCCC2)n1-c1ccc(F)cc1	-4	5	2	0	-2	-3
c1cc2c3c(cccc3c1)C(N1CCN(C3=Nc4cccc5cccc3c45)CC1)=N2	-1	4	40*	-11	-4	-4
CC(O)c1cccc(NC(=O)CCC(=O)O)c1 (centres undefined)	-1	12	0	-11	-4	19*
Cc1ccc(NC(=O)COC(=O)CNC(=O)c2ccc(Br)cc2)c(C)c1	-1	11	.	.	.	.
CSc1nc2ccccc2n1CC(=O)Nc1c(C)n(C)n(-c2ccccc2)c1=O	0	2	9	3	-2	1
Cc1ccc(NC(=O)/C(C#N)=C/c2ccc(C)s2)c(C)c1	-4	-6	37*	1	-11	-2
CCOc1ccc(Cn2c3ccc(OC)cc3c3nc4ccccc4nc32)cc1	-2	7	.	.	.	.
CCc1ccc(/C(C)=N\Nc2ccc([N+](=O)[O-])cc2)cc1	0	22	52*	43	-5	-4
CON/C=C(\C=Nc1ccc(F)cc1)c1ncc(C(F)(F)F)cc1Cl	-3	-3	14	63*	-9	2
CSc1nc(N(CCO)CCO)c2sc3nc(-c4ccco4)c4c(c3c2n1)CCC4	1	0	.	.	.	.
Cc1cc(C)c(C(=O)Nc2ccc(Br)c(C(F)(F)F)c2)c(C)c1	-2	7	.	.	.	.
Cc1ccc2cc3c(N)c(C(=O)N4CC(=O)Nc5ccccc54)sc3nc2c1	2	1	67*	8	4	2
COC(=O)C1=CN(C(C)C)C=C(C(=O)OC)C1c1cc(Br)c(OC)c(OC)c1	22*	3	7	-24	18*	4
C=CCN1C(=O)S/C(=C\c2ccc(N3CCOCC3)cc2C)C1=O	-2	10	39*	10	-6	4
COc1cccc(/C=N/NC(=O)c2nc(-c3ccccc3)cc(-c3ccccc3)n2)c1	-1	-4	1	47*	-4	0
O=C(NCc1cccnc1)/C(=C/c1ccc(-c2ccc(Cl)cc2)o1)S(=O)(=O)c1ccccc1	1	24	1	54*	-5	-5

Compound activity deposited in PubChem by The Scripps Research Institute Molecular Screening Center.
